Reference: ChEMBL document CHEMBL1148391, “Discovery of 4-substituted pyrrolidone butanamides as new agents with significant antiepileptic activity” (J Med Chem, 2004)

Legend:
[1] = target: Synaptic vesicle glycoprotein 2A (Rattus norvegicus) (UniProt Q02563); assay: In vitro inhibitory activity against [3H](2S)-2-[4-(3-azidophenyl)-2-oxopyrrolidin-1-yl]butanamide binding to levetiracetam binding site; set-up: concentration or dose not given beside the values; details: concentration not given here
Synaptic vesicle glycoprotein 2A (Rattus norvegicus), sequence (Q02563 whole entry): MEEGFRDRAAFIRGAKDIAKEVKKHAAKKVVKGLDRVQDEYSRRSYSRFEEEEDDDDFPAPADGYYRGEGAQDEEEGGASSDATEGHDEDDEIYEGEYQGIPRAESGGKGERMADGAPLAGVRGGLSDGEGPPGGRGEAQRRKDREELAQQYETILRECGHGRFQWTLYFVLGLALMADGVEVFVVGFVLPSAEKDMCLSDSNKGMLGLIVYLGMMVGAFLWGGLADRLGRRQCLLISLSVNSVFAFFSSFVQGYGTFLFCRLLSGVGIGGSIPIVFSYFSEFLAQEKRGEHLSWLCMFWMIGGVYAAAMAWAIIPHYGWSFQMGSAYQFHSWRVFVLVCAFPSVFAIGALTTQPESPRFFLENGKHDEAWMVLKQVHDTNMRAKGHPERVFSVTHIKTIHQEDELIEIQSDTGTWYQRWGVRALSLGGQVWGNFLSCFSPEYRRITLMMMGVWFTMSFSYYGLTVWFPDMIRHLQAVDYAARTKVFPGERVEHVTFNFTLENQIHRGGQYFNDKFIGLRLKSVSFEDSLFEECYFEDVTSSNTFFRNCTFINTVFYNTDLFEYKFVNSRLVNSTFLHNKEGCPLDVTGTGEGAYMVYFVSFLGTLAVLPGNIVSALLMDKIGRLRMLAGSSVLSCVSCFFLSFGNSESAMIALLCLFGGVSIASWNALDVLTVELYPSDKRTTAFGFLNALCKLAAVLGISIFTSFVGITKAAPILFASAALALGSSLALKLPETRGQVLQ
How it was run: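 Rat cerebral cortex membranes (male Sprague-Dawley, 200–250 g), homogenised in Tris-HCl/sucrose at 4 °C, washed, preincubated 15 min at 37 °C. Binding: 4 °C for 120 min in 50 mmol/L Tris-HCl pH 7.4 with 2 mmol/L MgCl2, 1–2 × 10^-9 mol/L tritiated azidophenyl radioligand, rising test concentrations. Nonspecific binding with 10^-3 mol/L levetiracetam. Rapid filtration, scintillation counting. pIC50 is the mean of two independent determinations.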

Mus musculus [2] = assay: In vivo dose required to protect 50% audiogenic seizure prone mice against clonic convulsions; assay type: functional
How it was run: (§1)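 Genetically sound-sensitive DBA-derived mice, male or female, 14–28 g, N = 10 per group. Compound given ip 60 min before stimulus at log-spaced doses, generally 1.0 × 10^-5 to 1.0 × 10^-3 mol/kg, with a vehicle control group. After 30 s orientation, a 90 dB, 10–20 kHz tone was given for 30 s. Clonic convulsions were scored. ED50 with 95% confidence limits came from probit analysis.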

Mus musculus [3] = assay: In vivo dose required to protect 50% audiogenic seizure prone mice against clonic convulsions; value ranges from 59 to 281; assay type: functional; how it was run: as §1
[4] = Half life at 1 mg/kg was determined in rat; assay type: ADME, organism-based; set-up: dose 1 mg/kg; details: in vivo
[5] = Oral bioavailability at 1 mg/kg was determined in rat; assay type: ADME, organism-based; details: in vivo, read-out: Bioavailabiility
[6] = Total clearance at 1 mg/kg was determined in rat; assay type: ADME, organism-based; set-up: dose 1 mg/kg; details: in vivo
[7] = Maximum time to achieve peak plasma concentration was determined in rat at 1 mg/kg; assay type: ADME, organism-based; set-up: dose 1 mg/kg
[8] = Half life at 10 mg/kg was determined in rat; assay type: ADME, organism-based; set-up: dose 10 mg/kg; details: in vivo
[9] = Maximum time to achieve peak plasma concentration was determined in rat at 10 mg/kg; assay type: ADME, organism-based; set-up: dose 10 mg/kg
[10] = Total clearance at 10 mg/kg was determined in rat; assay type: ADME, organism-based; set-up: dose 10 mg/kg; details: in vivo
[11] = Oral bioavailability at 10 mg/kg was determined in rat; assay type: ADME, organism-based; details: in vivo, read-out: Bioavailabiility
Mus musculus [12] = assay: In vivo dose required to protect 50% audiogenic seizure prone mice against clonic convulsions; value ranges from 143 to 283; assay type: functional; how it was run: as §1
Mus musculus [13] = assay: In vivo dose required to protect 50% audiogenic seizure prone mice against clonic convulsions; value ranges from 102 to 715; assay type: functional; how it was run: as §1

SMILES: CC[C@@H](C(=O)Nc1ccccc1)N1CCCC1=O
- inhibition [1]: < 20%
- ED50 (Mus musculus [2]): 560 µmol/kg

SMILES: NCCCC(C(N)=O)N1CCCC1=O (centres undefined)
- inhibition [1]: < 20%

SMILES: CC[C@@H](C(N)=O)N1CC(CC(C)(C)C)CC1=O (some centres undefined)
- ED50 (Mus musculus [2]): 1000 µmol/kg

SMILES: CCC(C(N)=O)N1CC(COC)CC1=O (centres undefined)
- ED50 (Mus musculus [2]): 400 µmol/kg

SMILES: CCC(C(N)=O)N1C(=O)CCC1(C)C (single isomer, unassigned)
- ED50 (Mus musculus [2]): 1000 µmol/kg

SMILES: NC(=O)CN1CCCC1=O [PIRACETAM]
- ED50 (Mus musculus [2]): 10000 µmol/kg

SMILES: CCCCCCCCN(C(=O)Cc1ccc(Cl)cc1)C(CC)C(N)=O (centres undefined)
- ED50 (Mus musculus [2]): 1000 µmol/kg

SMILES: CCC(C(N)=O)N1CC(Cc2ccccc2)CC1=O (centres undefined)
- ED50 (Mus musculus [2]): 1000 µmol/kg

SMILES: CC[C@@H](C(N)=O)N(C)C(C)=O
- ED50 (Mus musculus [2]): 1800 µmol/kg

SMILES: CCCCCC1CCC(=O)N1C(CC)C(N)=O (centres undefined)
- inhibition [1]: < 20%

SMILES: CC[C@@H](C(N)=O)N1C[C@H](CF)CC1=O
- ED50 (Mus musculus [2]): 370 µmol/kg

SMILES: CC(C)(C)[C@@H](C(N)=O)N1CCCC1=O
- inhibition [1]: < 20%

SMILES: CC[C@@H](C(N)=O)N1C[C@H](CBr)CC1=O
- ED50 (Mus musculus [2]): 180 µmol/kg

SMILES: CCC[C@@H](C(N)=O)N1CCCC1=O
- ED50 (Mus musculus [3]): 190 µmol/kg

SMILES: CC[C@@H](C(=O)N(C)OC)N1CCCC1=O
- inhibition [1]: < 20%
- ED50 (Mus musculus [2]): 1000 µmol/kg

SMILES: CC[C@@H](C(=O)N(C)O)N1CCCC1=O
- ED50 (Mus musculus [2]): 1000 µmol/kg

SMILES: CC[C@@H](C(N)=O)N1CC(N)CC1=O (some centres undefined)
- inhibition [1]: < 20%

SMILES: CC[C@@H](C(N)=O)N1C[C@H](CI)CC1=O
- half-life [4]: 2 h
- bioavailability [5]: 100%
- ED50 (Mus musculus [2]): 13 µmol/kg
- clearance [6]: 4.8 mL/min/kg
- Tmax [7]: 0.8 h

SMILES: CC[C@@H](C(=O)NOC)N1CCCC1=O
- inhibition [1]: < 20%
- ED50 (Mus musculus [2]): 1000 µmol/kg

SMILES: CC(C)(C(N)=O)N1CCCC1=O
- inhibition [1]: < 20%

SMILES: CCC1CC(=O)N([C@@H](CC)C(N)=O)C1 (some centres undefined)
- ED50 (Mus musculus [2]): 87 µmol/kg

SMILES: CC[C@@H](C(N)=O)N1C[C@H](C)CC1=O
- ED50 (Mus musculus [2]): 110 µmol/kg

SMILES: CC[C@@H](C(N)=O)N1C(=O)CCC1C (some centres undefined)
- ED50 (Mus musculus [2]): 1000 µmol/kg

SMILES: CC[C@@H](C(N)=O)N1C[C@H](C(N)=O)CC1=O
- inhibition [1]: < 20%
- ED50 (Mus musculus [2]): 1000 µmol/kg

SMILES: CC[C@@H](C(N)=O)N1C[C@H](CSC)CC1=O
- ED50 (Mus musculus [2]): 160 µmol/kg

SMILES: CC[C@@H](C(N)=O)N1CCC(C)(CC)C1=O (some centres undefined)
- inhibition [1]: < 20%
- ED50 (Mus musculus [2]): 1000 µmol/kg

SMILES: CCCN(C(C)=O)C(CC)C(N)=O (centres undefined)
- inhibition [1]: < 20%

SMILES: CCC(C(N)=O)N1CC(C(C)C)CC1=O (centres undefined)
- ED50 (Mus musculus [2]): 360 µmol/kg

SMILES: CCC[C@@H]1CC(=O)N([C@@H](CC)C(N)=O)C1 [BRIVARACETAM]
- half-life [8]: 1.7 h
- Tmax [9]: 0.5 h
- clearance [10]: 4.67 mL/min/kg
- bioavailability [11]: 100%
- ED50 (Mus musculus [2]): 14 µmol/kg

SMILES: CC[C@@H](C(N)=O)N1CC(NC(=O)OC)CC1=O (some centres undefined)
- ED50 (Mus musculus [2]): 540 µmol/kg

SMILES: CCC(C(N)=O)N1CC(C(F)(F)F)CC1=O (centres undefined)
- inhibition [1]: < 20%
- ED50 (Mus musculus [2]): 1000 µmol/kg

SMILES: CC[C@@H](C(N)=O)N1C[C@H](CN2CCCC2)CC1=O
- inhibition [1]: < 20%
- ED50 (Mus musculus [2]): 320 µmol/kg

SMILES: CC[C@@H](C(=O)O)N1CCCC1=O
- inhibition [1]: < 20%
- ED50 (Mus musculus [2]): 3200 µmol/kg

SMILES: CC[C@@H](C(N)=O)N1C[C@H](CN=[N+]=[N-])CC1=O
- ED50 (Mus musculus [2]): 3.6 µmol/kg

SMILES: CC[C@@H](C(N)=O)N1CCCC1=O [LEVETIRACETAM]
- ED50 (Mus musculus [12]): 180 µmol/kg

SMILES: CC[C@@H](C(N)=O)N1C[C@H](C(=O)O)CC1=O
- inhibition [1]: < 20%
- ED50 (Mus musculus [2]): 1000 µmol/kg

SMILES: CC[C@H](C(N)=O)N1CCCC1=O [LEVITIRACETAM]
- ED50 (Mus musculus [2]): 1000 µmol/kg

SMILES: CC[C@@H](C(N)=O)N1C[C@H](CO[N+](=O)[O-])CC1=O
- ED50 (Mus musculus [2]): 25 µmol/kg

SMILES: CC[C@@H](C(=O)NN)N1CCCC1=O
- ED50 (Mus musculus [2]): 1000 µmol/kg

SMILES: CC[C@@H](C(N)=O)N1C[C@H](CNS(=O)(=O)c2ccccc2)CC1=O
- inhibition [1]: < 20%
- ED50 (Mus musculus [2]): 1000 µmol/kg

SMILES: CC[C@@H](C(N)=O)N1C[C@H](C(=O)OC)CC1=O
- inhibition [1]: < 20%
- ED50 (Mus musculus [2]): 1000 µmol/kg

SMILES: CC[C@@H](C(=O)NCc1ccccc1)N1CCCC1=O
- inhibition [1]: < 30%
- ED50 (Mus musculus [2]): 560 µmol/kg

SMILES: CCCC1(C)CC(=O)N([C@@H](CC)C(N)=O)C1 (some centres undefined)
- ED50 (Mus musculus [2]): 400 µmol/kg

SMILES: CC[C@@H](C(=N)NO)N1CCCC1=O
- inhibition [1]: < 20%
- ED50 (Mus musculus [2]): 1000 µmol/kg

SMILES: CCC[C@H]1CC(=O)N([C@@H](CC)C(N)=O)C1
- ED50 (Mus musculus [2]): 44 µmol/kg

SMILES: CCC(C(N)=O)N1CC(O)CC1=O (centres undefined)
- inhibition [1]: < 20%
- ED50 (Mus musculus [2]): 1000 µmol/kg

SMILES: CC[C@@H](C(N)=O)N1C[C@H](CCl)CC1=O
- ED50 (Mus musculus [2]): 25 µmol/kg

SMILES: CCCC1(CCC)CC(=O)N([C@@H](CC)C(N)=O)C1
- inhibition [1]: < 30%
- ED50 (Mus musculus [2]): 1000 µmol/kg

SMILES: CCC[C@H](C(N)=O)N1CCCC1=O
- ED50 (Mus musculus [2]): 1000 µmol/kg

SMILES: CC[C@@H](C(=N)S)N1CCCC1=O
- inhibition [1]: < 20%
- ED50 (Mus musculus [2]): 1000 µmol/kg

SMILES: CC[C@@H](C(N)=O)N1CCC(CO)C1=O (some centres undefined)
- inhibition [1]: < 20%

SMILES: C[C@@H](C(N)=O)N1CCCC1=O
- ED50 (Mus musculus [13]): 504 µmol/kg

SMILES: CCC(C(N)=O)N1C[C@H](CO)CC1=O (some centres undefined)
- inhibition [1]: < 20%

SMILES: CC[C@@H](C(N)=O)N1CC(CC2CC2)CC1=O (some centres undefined)
- ED50 (Mus musculus [2]): 33 µmol/kg

SMILES: CCOC(=O)[C@H](CC)N1CCCC1=O
- inhibition [1]: < 20%

SMILES: CC[C@@H](C(=O)NO)N1CCCC1=O
- ED50 (Mus musculus [2]): 1000 µmol/kg

SMILES: CC(C)C(C(N)=O)N1CCCC1=O (centres undefined)
- ED50 (Mus musculus [2]): 890 µmol/kg

SMILES: CCCCC1CC(=O)N(C(CC)C(N)=O)C1 (centres undefined)
- ED50 (Mus musculus [2]): 480 µmol/kg

SMILES: CC[C@@H](C(N)=O)N1CCC(C)C1=O (some centres undefined)
- ED50 (Mus musculus [2]): 1000 µmol/kg

SMILES: CC[C@@H](C(=N)N)N1CCCC1=O
- ED50 (Mus musculus [2]): 1000 µmol/kg

SMILES: CCCCCCN(CCCCCC)C(=O)[C@H](CC)N1CCCC1=O
- inhibition [1]: < 20%
- ED50 (Mus musculus [2]): 560 µmol/kg

SMILES: CCC(C(N)=O)N1CCC(Cc2ccccc2)C1=O (centres undefined)
- inhibition [1]: < 20%
- ED50 (Mus musculus [2]): 320 µmol/kg

SMILES: CC[C@@H](C(=O)NC)N1CCCC1=O
- ED50 (Mus musculus [2]): 1800 µmol/kg
